# Columns and labels:
# [1] = tested on: Human immunodeficiency virus 1; test: Cytotoxic concentration against monocyte-derived macrophage infected by the HIV-1/Ba-L strain using neutral red staining assay.; assay type: functional
# In short: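 Compound-exposed MDM, with drug renewed twice weekly, were checked microscopically during culture. At the end of culture they were stained with neutral red, and CC50 was calculated from the optical density values. The assay was repeated with cells from a second blood donor.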
# [2] = species: Oryctolagus cuniculus; test: Inhibition of PAF-induced platelet aggregation was determined using platelet rich plasma (PRP) of New Zealand rabbits.; assay type: functional
# In short: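 Rabbit platelet-rich plasma was incubated and stirred with antagonist for 2 min, then challenged with 2.5 nM PAF. Antagonist solutions in EtOH spanned 10^-2 to 10^-7 M. Aggregation was followed by continuous light-transmission recording and compared with PAF alone. IC50 came from dose-response curves (5-6 determinations).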
# [3] = tested on: Human immunodeficiency virus 1; test: Percent inhibition at 100 uM dose of HIV-1 replication using monocyte-derived macrophages infected by the HIV-1/Ba-L strain.; assay type: functional
# In short: (§1)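 Human monocytes were elutriated from seronegative donor PBMC and differentiated 7 days into MDM in RPMI 1640 with 10% heat-inactivated FCS. 1 million MDM were pretreated 1 h with compound and infected with 10 000 TCID50 (0.01 moi) HIV-1/Ba-L, then washed at 24 h. Medium and drug were renewed twice weekly. Read-out was supernatant RT activity, with a second donor repeat; mean ± SD.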
# [4] = tested on: Human immunodeficiency virus 1; test: Antiviral activity towards inhibition of HIV-1 replication using monocyte-derived macrophage infected by the HIV-1/Ba-L strain.; assay type: functional, organism-based; in short: as §1
# [5] = tested on: Human immunodeficiency virus 1; test: Percent inhibition at 10 uM dose of HIV-1 replication using monocyte-derived macrophage infected by the HIV-1/Ba-L strain.; assay type: functional; in short: as §1
# [6] = tested on: Human immunodeficiency virus 1; test: Antiviral activity towards inhibition of replication of HIV-1-DAS infected monocyte-derived macrophage; assay type: functional, organism-based
SMILES,CC50 [1] [µM],IC50 [2] [µM],inhibition at 100 µM [3] [%],IC50 [4] [µM],inhibition at 10 µM [5] [%],IC50 [6] [µM]
COc1cc(C(=O)N2CCN(C(=O)c3cc(OC)c(OC)c(OC)c3)C(COC(=O)C(C)(C)C)C2)cc(OC)c1OC (stereo not given),> 100,0.1,25,,,
CCCN(CCC)C(=O)OCC1CN(C(=O)c2cc(OC)c(OC)c(OC)c2)CCN1C(=O)c1cc(OC)c(OC)c(OC)c1 (stereo not given),> 100,0.37,66,,,
COc1cc(C(=O)N2CCN(C(=O)c3cc(OC)c(OC)c(OC)c3)C(COC(=O)NC(C)CC(C)C)C2)cc(OC)c1OC (stereo not given),> 100,0.28,-2,,,
COc1cc(C(=O)N2CCN(C(=O)c3cc(OC)c(OC)c(OC)c3)C(COC(=O)NCC(C)(C)C)C2)cc(OC)c1OC (stereo not given),> 100,1,74,,,
COc1cc(C(=O)N2CCN(C(=O)c3cc(OC)c(OC)c(OC)c3)C(COC(=O)N3CCCC3)C2)cc(OC)c1OC (stereo not given),> 100,10,,> 100,,
CCC1CN(C(=O)c2cc(OC)c(OC)c(OC)c2)CCN1C(=O)c1cc(OC)c(OC)c(OC)c1 (stereo not given),> 100,0.46,,230,,
COc1cc(C(=O)N2CCN(C(=O)c3cc(OC)c(OC)c(OC)c3)C(C)C2)cc(OC)c1OC (stereo not given),> 100,0.56,,66,,
CCCCCCCCCCC1CN(C(=O)c2cc(OC)c(OC)c(OC)c2)CCN1C(=O)c1cc(OC)c(OC)c(OC)c1 (stereo not given),> 50,0.24,,,40,
COc1cc(C(=O)N2CCN(C(=O)c3cc(OC)c(OC)c(OC)c3)C(CNC(=O)C(C)(C)C)C2)cc(OC)c1OC (stereo not given),> 100,> 100,,> 100,,
COc1cc(C(=O)N2CCN(C(=O)c3cc(OC)c(OC)c(OC)c3)C(COC(=O)N3CCCCC3)C2)cc(OC)c1OC (stereo not given),> 100,0.08,,95,,
COc1cc(C(=O)N2CCN(C(=O)c3cc(OC)c(OC)c(OC)c3)CC2)cc(OC)c1OC,> 100,1.78,,> 100,,
COc1cc(C(=O)N2CCN(C(=O)c3cc(OC)c(OC)c(OC)c3)C(COC(=O)NC(C)(C)C)C2)cc(OC)c1OC (stereo not given),> 100,0.13,52,,,
COc1cc(C(=O)N2CCN(C(=O)c3cc(OC)c(OC)c(OC)c3)C(CO)C2)cc(OC)c1OC (stereo not given),> 100,1.27,,> 100,,
NC(=O)c1ccn2c1CS[C@@H]2c1cccnc1 (racemic) [DACOPAFANT],,16,,,,
NC(=O)c1ccn2c1CS[C@@H]2c1cccnc1 [DACOPAFANT],,,,,,50
CCN(CC)C(=O)OCC1CN(C(=O)c2cc(OC)c(OC)c(OC)c2)CCN1C(=O)c1cc(OC)c(OC)c(OC)c1 (stereo not given) [PMS-601],> 1000,8,95,11,,
